Consider 6 molecules from paper PMC6536312 (Bioorganic & medicinal chemistry, 2019).

Structures are written as SMILES. Where two headings read alike, the source gives them in different places.

The test system of one assay is Panc-1 cells. Description: Cell viability study. The class given is cell-based, human. In outline: (§1)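 Cells were maintained in high-glucose GlutaMax DMEM with 10% heat-inactivated FBS. They were seeded at 20,000/well, left overnight in 5% FBS medium, then dosed in 1:9 DMSO/acetone against vehicle controls, redosed every 24 h for the 48 h and 72 h runs. Resazurin (0.02% in PBS) was added for 2-3 h, read at ex 560/em 590 nm. IC50 came from nonlinear regression of log concentration versus % control.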

The target of assay [1] is T1, σ2 receptor (Rattus norvegicus, UniProt Q5U3Y7).
T1 sequence (Q5U3Y7 1-176): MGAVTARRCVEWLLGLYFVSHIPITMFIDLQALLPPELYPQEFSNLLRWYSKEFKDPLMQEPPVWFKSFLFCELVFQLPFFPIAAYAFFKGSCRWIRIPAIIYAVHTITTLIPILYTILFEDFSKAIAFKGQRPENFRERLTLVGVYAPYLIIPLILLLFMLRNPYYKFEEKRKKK
To be noted: previously reported; cited from earlier work.

The target of assay [2] is T1, σ2 receptor. Nature of the assay: Radioligand binding assay at sigma-2 receptor. To be noted: for fold lower affinity at the σ2 receptor than compound 3: vs compound 3.
The target in a further assay is σ1 receptor (Cavia porcellus, UniProt Q60492). Description: Radioligand binding assay at sigma-1 receptor.
The subject of the next assay is MDA-MB-231 cells. Nature of the assay: Cell viability study. Type of assay: cell-based, human. In short, it runs like this:
as §1

σ1 receptor, sequence (Q60492 whole entry): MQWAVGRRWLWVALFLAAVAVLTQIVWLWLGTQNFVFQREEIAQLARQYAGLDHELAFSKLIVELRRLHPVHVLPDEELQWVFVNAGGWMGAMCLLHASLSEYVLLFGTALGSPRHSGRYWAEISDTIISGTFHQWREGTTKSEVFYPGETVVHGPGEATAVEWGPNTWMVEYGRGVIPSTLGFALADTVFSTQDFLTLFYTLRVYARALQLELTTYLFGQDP

Regarding `O=C(CCCN1CCCN(c2ccc(Cl)cc2)CC1)c1ccc(F)cc1` [Compound 1, 4-(4-(4-chlorophenyl)-1,4-diazepan-1-yl)-1-(4-fluorophenyl)butan-1-one], the “IC50, cell viability” value in the assay on Panc-1 cells is given as “sub-micromolar”. Also, at σ2 receptor [1], the “Ki(σ1)/Ki(σ2)” value is 4.3.

Consider `O=C1c2ccc(Cl)cc2CC1CCN1CCCN(c2ccc(Cl)cc2)CC1` (stereo not shown) [Compound 8, 5-chloro-2-(2-(4-(4-chlorophenyl)-1,4-diazepan-1-yl)ethyl)-2,3-dihydro-1H-inden-1-one], for which the “fold lower affinity at the σ2 receptor than compound 3” value at σ2 receptor [2] is listed as “over 31 fold”.

Turning to `O=C1c2ccc(F)cc2CC1CCN1CCCN(c2ccc(Cl)cc2)CC1` (stereo not shown) [Compound 3], the “fold lower affinity for the σ1 receptor compared to compound 1” value at σ1 receptor (vs compound 1) is on record as “more than 2 fold”. For the same molecule, at σ2 receptor [2] (vs compound 1), the “fold higher affinity for σ2 receptor compared to compound 1” value is recorded as “greater than 9 fold”. Turning to `O=C1c2ccccc2CC1CCN1CCCN(c2ccc(Cl)cc2)CC1` (stereo not shown) [Compound 4, 2-(2-(4-(4-chlorophenyl)-1,4-diazepan-1-yl)ethyl)-2,3-dihydro-1H-inden-1-one], the “fold higher affinity than compound 3 at the σ1 receptor” value at σ1 receptor (vs compound 3) was 3 fold. For the same molecule, the “fold lower affinity at the σ2 receptor than compound 3” value on σ2 receptor [2] is reported as “over 7 fold”. Take `O/N=C(\CCCN1CCCN(c2ccc(Cl)cc2)CC1)c1ccc(F)cc1` [Compound 12, 4-(4-(4-chlorophenyl)-1,4-diazepan-1-yl)-1-(4-fluorophenyl)butan-1-one oxime]: the “IC50, cell viability” value with Panc-1 cells is “sub-micromolar”. What is called IC50 is the point on the concentration scale where inhibition reaches its midpoint. On to `N.N.[Cl][Pt][Cl]` [Cisplatin], for which the half-inhibitory concentration (IC50) in the assay on MDA-MB-231 cells (read-out: IC50 (48 h), cell viability, MDA-MB-231, 48 h treatment) turned out to be 50 ± 9.8 µM; with MDA-MB-231 cells (read-out: IC50 (72 h), cell viability, MDA-MB-231, 72 h treatment), 64.2 ± 4.3 µM.
